Experimental data reported in ChEMBL document CHEMBL3046428, “Isolation, characterization and antifungal activity of major constituents of the Himalayan lichen Parmelia reticulata Tayl” (2011).
≈ marks a conversion by molar mass, not a printed value.

Experiments:
Type in all cases: functional
[1] = tested on: Pythium aphanidermatum; assay: Antifungal activity against Pythium aphanidermatum assessed as growth inhibition at 7.25 ug/ml by poisoned food technique
Method in brief: (§1)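 Poisoned-food assay on potato dextrose agar: test material is dissolved and diluted in acetone and mixed into the medium before pouring, with an acetone-only control. A 5 mm mycelial disk is cut from the growing edge of a 2-week-old colony and placed inoculum-down at the plate centre. Plates are incubated at 28 °C until control growth is nearly complete. Colony diameter is measured, and % inhibition = (C−T)/C×100. Four replicates give the mean.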

[2] = tested on: Pythium aphanidermatum; assay: Antifungal activity against Pythium aphanidermatum assessed as growth inhibition at 15.50 ug/ml by poisoned food technique; method in brief: as §1
[3] = tested on: Pythium aphanidermatum; assay: Antifungal activity against Pythium aphanidermatum assessed as growth inhibition at 31 ug/ml by poisoned food technique; method in brief: as §1
[4] = tested on: Fusarium udum; assay: Antifungal activity against Fusarium udum assessed as growth inhibition at 7.25 ug/ml by poisoned food technique; method in brief: as §1
[5] = tested on: Fusarium udum; assay: Antifungal activity against Fusarium udum assessed as growth inhibition at 15.50 ug/ml by poisoned food technique; method in brief: as §1
[6] = tested on: Fusarium udum; assay: Antifungal activity against Fusarium udum assessed as growth inhibition at 31 ug/ml by poisoned food technique; method in brief: as §1
[7] = tested on: Macrophomina phaseolina; assay: Antifungal activity against Rhizoctonia bataticola assessed as growth inhibition at 7.25 ug/ml by poisoned food technique; method in brief: as §1
[8] = tested on: Macrophomina phaseolina; assay: Antifungal activity against Rhizoctonia bataticola assessed as growth inhibition at 15.50 ug/ml by poisoned food technique; method in brief: as §1
[9] = tested on: Macrophomina phaseolina; assay: Antifungal activity against Rhizoctonia bataticola assessed as growth inhibition at 31 ug/ml by poisoned food technique; method in brief: as §1
[10] = tested on: Rhizoctonia solani; assay: Antifungal activity against Rhizoctonia solani assessed as growth inhibition at 7.25 ug/ml by poisoned food technique; method in brief: as §1
[11] = tested on: Rhizoctonia solani; assay: Antifungal activity against Rhizoctonia solani assessed as growth inhibition at 15.50 ug/ml by poisoned food technique; method in brief: as §1
[12] = tested on: Rhizoctonia solani; assay: Antifungal activity against Rhizoctonia solani assessed as growth inhibition at 31 ug/ml by poisoned food technique; method in brief: as §1
[13] = tested on: Athelia rolfsii; assay: Antifungal activity against Athelia rolfsii assessed as growth inhibition at 7.25 ug/ml by poisoned food technique; conditions: Agroathelia rolfsii; method in brief: as §1
[14] = tested on: Athelia rolfsii; assay: Antifungal activity against Athelia rolfsii assessed as growth inhibition at 15.50 ug/ml by poisoned food technique; conditions: Agroathelia rolfsii; method in brief: as §1
[15] = tested on: Athelia rolfsii; assay: Antifungal activity against Athelia rolfsii assessed as growth inhibition at 31 ug/ml by poisoned food technique; conditions: Agroathelia rolfsii; method in brief: as §1
[16] = tested on: Globisporangium debaryanum; assay: Antifungal activity against Pythium debaryanum assessed as growth inhibition by poisoned food technique; conditions: read-out: ED50 (the source's name)
Method in brief: (§2)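 ED50 from poisoned-food growth inhibition on PDA at 250, 125 and 62.5 μg/mL in medium, with an acetone control. Plates were inoculated with a 5 mm mycelial disc, incubated at 28 °C, and colony diameter was measured in quadruplicate. Percent inhibition was corrected by Abbott's formula, using a correction factor from the 9 cm dish diameter, and ED50 (μg/mL) was derived by probit analysis.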

[17] = tested on: Pythium aphanidermatum; assay: Antifungal activity against Pythium aphanidermatum assessed as growth inhibition by poisoned food technique; conditions: read-out: ED50 (the source's name); method in brief: as §2
[18] = tested on: Fusarium udum; assay: Antifungal activity against Fusarium udum assessed as growth inhibition by poisoned food technique; conditions: read-out: ED50 (the source's name); method in brief: as §2
[19] = tested on: Macrophomina phaseolina; assay: Antifungal activity against Rhizoctonia bataticola assessed as growth inhibition by poisoned food technique; conditions: read-out: ED50 (the source's name); method in brief: as §2
[20] = tested on: Rhizoctonia solani; assay: Antifungal activity against Rhizoctonia solani assessed as growth inhibition by poisoned food technique; conditions: read-out: ED50 (the source's name); method in brief: as §2
[21] = tested on: Athelia rolfsii; assay: Antifungal activity against Athelia rolfsii assessed as growth inhibition by poisoned food technique; conditions: Agroathelia rolfsii; read-out: ED50 (the source's name); method in brief: as §2
[22] = tested on: Globisporangium debaryanum; assay: Antifungal activity against Pythium debaryanum assessed as growth inhibition at 7.25 ug/ml by poisoned food technique; method in brief: as §1
[23] = tested on: Globisporangium debaryanum; assay: Antifungal activity against Pythium debaryanum assessed as growth inhibition at 15.50 ug/ml by poisoned food technique; method in brief: as §1
[24] = tested on: Globisporangium debaryanum; assay: Antifungal activity against Pythium debaryanum assessed as growth inhibition at 31 ug/ml by poisoned food technique; method in brief: as §1
[25] = tested on: Globisporangium debaryanum; assay: Antifungal activity against Pythium debaryanum assessed as growth inhibition at 62.5 ug/ml by poisoned food technique
Method in brief: (§3)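 Poisoned-food assay on PDA. Test material was diluted in acetone and mixed into molten medium at final 250, 125 or 62.5 μg/mL, with 1 mL acetone as control. Plates received a 5 mm mycelial disc from the front of a 2-week-old colony and were incubated at 28 °C until control growth was nearly complete. Colony diameter was measured, giving %I = (C−T)/C×100. Mean ± SD of four replicates.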

[26] = tested on: Globisporangium debaryanum; assay: Antifungal activity against Pythium debaryanum assessed as growth inhibition at 125 ug/ml by poisoned food technique; method in brief: as §3
[27] = tested on: Globisporangium debaryanum; assay: Antifungal activity against Pythium debaryanum assessed as growth inhibition at 250 ug/ml by poisoned food technique; method in brief: as §3
[28] = tested on: Pythium aphanidermatum; assay: Antifungal activity against Pythium aphanidermatum assessed as growth inhibition at 62.5 ug/ml by poisoned food technique; method in brief: as §3
[29] = tested on: Pythium aphanidermatum; assay: Antifungal activity against Pythium aphanidermatum assessed as growth inhibition at 125 ug/ml by poisoned food technique; method in brief: as §3
[30] = tested on: Pythium aphanidermatum; assay: Antifungal activity against Pythium aphanidermatum assessed as growth inhibition at 250 ug/ml by poisoned food technique; method in brief: as §3
[31] = tested on: Fusarium udum; assay: Antifungal activity against Fusarium udum assessed as growth inhibition at 62.5 ug/ml by poisoned food technique; method in brief: as §3
[32] = tested on: Fusarium udum; assay: Antifungal activity against Fusarium udum assessed as growth inhibition at 125 ug/ml by poisoned food technique; method in brief: as §3
[33] = tested on: Fusarium udum; assay: Antifungal activity against Fusarium udum assessed as growth inhibition at 250 ug/ml by poisoned food technique; method in brief: as §3
[34] = tested on: Macrophomina phaseolina; assay: Antifungal activity against Rhizoctonia bataticola assessed as growth inhibition at 62.5 ug/ml by poisoned food technique; method in brief: as §3
[35] = tested on: Macrophomina phaseolina; assay: Antifungal activity against Rhizoctonia bataticola assessed as growth inhibition at 125 ug/ml by poisoned food technique; method in brief: as §3
[36] = tested on: Macrophomina phaseolina; assay: Antifungal activity against Rhizoctonia bataticola assessed as growth inhibition at 250 ug/ml by poisoned food technique; method in brief: as §3
[37] = tested on: Rhizoctonia solani; assay: Antifungal activity against Rhizoctonia solani assessed as growth inhibition at 62.5 ug/ml by poisoned food technique; method in brief: as §3
[38] = tested on: Rhizoctonia solani; assay: Antifungal activity against Rhizoctonia solani assessed as growth inhibition at 125 ug/ml by poisoned food technique; method in brief: as §3
[39] = tested on: Rhizoctonia solani; assay: Antifungal activity against Rhizoctonia solani assessed as growth inhibition at 250 ug/ml by poisoned food technique; method in brief: as §3
[40] = tested on: Athelia rolfsii; assay: Antifungal activity against Athelia rolfsii assessed as growth inhibition at 62.5 ug/ml by poisoned food technique; conditions: Agroathelia rolfsii; method in brief: as §3
[41] = tested on: Athelia rolfsii; assay: Antifungal activity against Athelia rolfsii assessed as growth inhibition at 125 ug/ml by poisoned food technique; conditions: Agroathelia rolfsii; method in brief: as §3
[42] = tested on: Athelia rolfsii; assay: Antifungal activity against Athelia rolfsii assessed as growth inhibition at 250 ug/ml by poisoned food technique; conditions: Agroathelia rolfsii; method in brief: as §3

SMILES: CCCCC(O)(Cn1cncn1)c1ccc(Cl)cc1Cl (stereo not drawn) [HEXACONAZOLE]
- inhibition at 7.25 µg/mL [1]: 14.1%
- inhibition at 15.5 µg/mL [2]: 32.7%
- inhibition at 31 µg/mL [3]: 65.3%
- inhibition at 7.25 µg/mL [4]: 18.6%
- inhibition at 15.5 µg/mL [5]: 23.7%
- inhibition at 31 µg/mL [6]: 70%
- inhibition at 7.25 µg/mL [7]: 60.1%
- inhibition at 15.5 µg/mL [8]: 73.2%
- inhibition at 31 µg/mL [9]: 87%
- inhibition at 7.25 µg/mL [10]: 20.6%
- inhibition at 15.5 µg/mL [11]: 38.2%
- inhibition at 31 µg/mL [12]: 72.6%
- inhibition at 7.25 µg/mL [13]: 28.2%
- inhibition at 15.5 µg/mL [14]: 45.3%
- inhibition at 31 µg/mL [15]: 90.7%
- EC50 [16]: 25.9 µg/mL (≈ 82.5 µM)
- EC50 [17]: 22.1 µg/mL (≈ 70.2 µM)
- EC50 [18]: 22 µg/mL (≈ 70 µM)
- EC50 [19]: 4.4 µg/mL (≈ 14 µM)
- EC50 [20]: 18.3 µg/mL (≈ 58.2 µM)
- EC50 [21]: 13.4 µg/mL (≈ 42.7 µM)
- inhibition at 7.25 µg/mL [22]: 11.1%
- inhibition at 15.5 µg/mL [23]: 26.3%
- inhibition at 31 µg/mL [24]: 59.2%

SMILES: Cc1cc(O)c(C=O)c2c1C(=O)Oc1c(CO)c(O)c3c(c1O2)C(O)OC3=O (stereo not drawn) [SLAZINIC ACID]
- EC50 [16]: 151 µg/mL (≈ 388 µM)
- inhibition at 62.5 µg/mL [25]: 11.9%
- inhibition at 125 µg/mL [26]: 28.1%
- inhibition at 250 µg/mL [27]: 43.5%
- EC50 [17]: 121 µg/mL (≈ 312 µM)
- inhibition at 62.5 µg/mL [28]: 11.1%
- inhibition at 125 µg/mL [29]: 25.5%
- inhibition at 250 µg/mL [30]: 61%
- EC50 [18]: 88.2 µg/mL (≈ 227 µM)
- inhibition at 62.5 µg/mL [31]: 31%
- inhibition at 125 µg/mL [32]: 50.1%
- inhibition at 250 µg/mL [33]: 67%
- EC50 [19]: 161 µg/mL (≈ 416 µM)
- inhibition at 62.5 µg/mL [34]: 9%
- inhibition at 125 µg/mL [35]: 26.8%
- inhibition at 250 µg/mL [36]: 41.2%
- EC50 [20]: 179 µg/mL (≈ 462 µM)
- inhibition at 62.5 µg/mL [37]: 22.1%
- inhibition at 125 µg/mL [38]: 30.2%
- inhibition at 250 µg/mL [39]: 45.2%
- EC50 [21]: 164 µg/mL (≈ 423 µM)
- inhibition at 62.5 µg/mL [40]: 5.93%
- inhibition at 125 µg/mL [41]: 21%
- inhibition at 250 µg/mL [42]: 38.2%
